Data on 6 compounds can be found in ChEMBL document CHEMBL1152561, “Evaluation of delocalized lipophilic cationic dyes as delivery vehicles for photosensitizers to mitochondria” (Bioorg Med Chem, 2009).

For data set [1], the system named is R3230AC. The data set is described as follows: Cytotoxicity against rat R3230AC cells up to 20 uM for 24 hrs in dark. In kind it is functional, cell-based.
A short description of data set [2]: n-Octanol-phosphate buffer partition coefficient, log D at pH 7.4 by shake-flask method. In kind it is physicochemical. In outline: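 Dye was added to saturation in equal volumes (2 mL) of n-octanol and pH 7.4 phosphate buffer. The mixture was sonicated 30 min and left to settle 4 h. Each layer was diluted in dichloromethane and absorbance measured. Log D7.4 was taken from the ratio of absorbances between the two layers.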

Data set [3] deals with R3230AC. The data set is described as follows: Stability in rat R3230AC cell lysate at 10 uM after 24 hrs. In kind it is ADME, cell-based. In outline:
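Cells seeded at 2.0–3.0 × 10^4 per well were grown 24 h, then exposed to dye in complete medium for 24 h. After two 0.9% NaCl rinses, cells were lysed in DMSO. Fluorescence (excitation 550 nm, emission 555–750 nm) was compared with dye in DMSO, including the ratio of the 580 and 650 nm peaks.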

The test system of data set [4] is R3230AC. As to the kind of experiment: Phototoxicity in rat R3230AC cells irradiated with halogen lamp pretreated 24 hrs before irradiation by MTT assay. Conditions: light or radiation study. In kind it is functional, cell-based. The method in brief: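 Cells were seeded at 1.0–1.5 × 10^4 per well, grown 24 h, then given 1–20 µM dye in complete medium for 24 h. After two saline rinses, cells in clear medium were irradiated with halogen broadband light (400–850 nm, water-filtered) at 3 mW cm−2 for 1 h while orbiting. They were refed and grown 24 h more. Viability was read by MTT as a percentage of light-exposed dye-free controls.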

For data set [5], the system named is R3230AC. The data set is described as follows: Cellular uptake in rat R3230AC cells measured per cell at 10 uM after 24 hrs. The class given is ADME, cell-based. In outline: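 R3230AC cells were grown in α-MEM with 10% bovine growth serum at 37 °C and 5% CO2. Dyes were diluted from 2 mM DMSO stocks. Intracellular dye content was measured by fluorescence at dye-appropriate excitation and emission wavelengths and converted using a fluorescence calibration curve.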

The source made the active and inactive calls. No cut-off for these calls is given here.

Take `CCN(CC)c1ccc2c(-c3ccccc3C(C)=O)c3ccc(=[N+](CC)CC)cc-3oc2c1`: the result in data set [1] was inactive.
For `CCN(CC)c1ccc2c(-c3ccccc3C(=O)O)c3ccc(=[N+](CC)CC)cc-3oc2c1` [RHODAMINE B], the logD in data set [2] worked out at 2.2.
Take `CCN(CC)c1ccc2c(-c3ccccc3C(=O)OCCCOc3ccc(-c4c5nc(c(-c6ccccc6)c6ccc([nH]6)c(-c6ccccc6)c6nc(c(-c7ccccc7)c7ccc4[nH]7)C=C6)C=C5)cc3)c3ccc(=[N+](CC)CC)cc-3oc2c1.[I-]`: the result in data set [1] was inactive. Further, in data set [3], the Stability entry is given as “Stable”. For the same compound, the IC50 in data set [4] is 3.95 µM. The same compound registered a logD in data set [2] of 3.53.
In the case of `Oc1ccc(-c2c3nc(c(-c4ccccc4)c4ccc([nH]4)c(-c4ccccc4)c4nc(c(-c5ccccc5)c5ccc2[nH]5)C=C4)C=C3)cc1`, the outcome in data set [1] was inactive. Besides, the Activity in data set [5] came to 5.6 fmol. Further, the logD in data set [2] stood at 2.3.
In data set [5], `CN(C)c1ccc2cc3ccc(N(C)C)cc3[n+](CCCOc3ccc(-c4c5nc(c(-c6ccccc6)c6ccc([nH]6)c(-c6ccccc6)c6nc(c(-c7ccccc7)c7ccc4[nH]7)C=C6)C=C5)cc3)c2c1.[I-]` displayed an Activity of 68.2 fmol. Moreover, the IC50 in data set [4] was 3.28 µM. In addition, in data set [2], the logD stood at 0.79.
In the case of `CN(C)c1ccc2cc3ccc(N(C)C)cc3nc2c1`, the IC50 in data set [4] was 2.29 µM. The log distribution coefficient (logD) in data set [2] was -0.99.

The logD is the decadic logarithm of the distribution of all forms, ionised or not, between an organic phase and buffer at a given pH. A low value points to lower lipophilicity. The term IC50 denotes the concentration needed to halve the response being measured.
